In ChEMBL document CHEMBL3351507, “11H-Pyrido[3',2':4,5]pyrrolo[3,2-c]cinnoline and pyrido[3',2':4,5]pyrrolo[1,2-c][1,2,3]benzotriazine: two new ring systems with antitumor activity” (2014):
Calls of active or inactive are those of the source. The calls are words filed in the database; no cut-off is given here.

Columns and labels:
[1] = test system: Jurkat; assay: Induction of apoptosis in human Jurkat cells assessed as caspase-9 activation at 500 nM after 6 hrs by plate reader analysis; format: functional, cell-based
How it was run: (§1)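 Jurkat cells were treated with 500 nM compound for 6 h and 24 h, then lysed. Lysates were incubated with pNA-conjugated substrates: Ac-DEVD (caspase-3), Ac-IETD (caspase-8) and LEHD (caspase-9). pNA release was read at 405 nm and normalized to Bradford protein. Results are expressed as fold increase over untreated control.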

[2] = test system: SK-MEL-2; assay: Cytotoxicity against human SK-MEL-2 cells assessed as growth inhibition after 72 hrs by MTT assay; format: functional; conditions: SK-MEL-2, 72 h
How it was run: (§2)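 NCI 60-cell-line panel screen. Compounds were tested at 5 concentrations in 10-fold dilution (10^-4 to 10^-8 M) across the full panel. GI50 was taken as the molar concentration giving 50% inhibition of net cell growth.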

[3] = Cytotoxicity against human OVCAR3 cells assessed as growth inhibition after 72 hrs by MTT assay; format: functional; conditions: OVCAR-3, 72 h; how it was run: as §2
[4] = Cytotoxicity against human HCT15 cells assessed as growth inhibition after 72 hrs by MTT assay; format: functional; conditions: HCT-15, 72 h
[5] = test system: NCI-H322M; assay: Cytotoxicity against human NCI-H322M cells assessed as growth inhibition after 72 hrs by MTT assay; format: functional
[6] = test system: MDA-MB-231; assay: Cytotoxicity against human MDA-MB-231 cells assessed as growth inhibition after 72 hrs by MTT assay; format: functional; conditions: MDA-MB-231, 72 h
[7] = test system: CAKI-1; assay: Cytotoxicity against human Caki1 cells assessed as growth inhibition after 72 hrs by MTT assay; format: functional; conditions: CAKI-1, 72 h
[8] = test system: Jurkat; assay: Induction of apoptosis in human Jurkat cells assessed as loss of plasma membrane asymmetry at 250 to 500 nM after 6 hrs by annexin V-FITC/propidium iodide staining-based flow cytofluorimetric analysis; format: functional, cell-based
How it was run: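 Jurkat cells were incubated with 250 or 500 nM compound for 6 h or 24 h. They were then double-stained with Annexin V-FITC and propidium iodide and analysed by flow cytometry (488 nm excitation; emission 525 and 585 nm). Mean ± SEM of 3 experiments.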

[9] = test system: Jurkat; assay: Cell cycle arrest in human Jurkat cells assessed as accumulation at G1 phase at 0.5 uM after 24 hrs by propidium iodide staining-based flow cytometry (reference value: 62.6%); format: functional
[10] = Cytotoxicity against human EKVX cells assessed as growth inhibition after 72 hrs by MTT assay; format: functional
[11] = test system: Malme-3M; assay: Cytotoxicity against human MALME-3M cells assessed as growth inhibition after 72 hrs by MTT assay; format: functional
[12] = test system: NCI-H226; assay: Cytotoxicity against human NCI-H226 cells assessed as growth inhibition after 72 hrs by MTT assay; format: functional; conditions: NCI-H226, 72 h
[13] = test system: A498; assay: Cytotoxicity against human A498 cells assessed as growth inhibition after 72 hrs by MTT assay; format: functional; conditions: A498, 72 h
[14] = test system: MDA-MB-435; assay: Cytotoxicity against human MDA-MB-435 cells assessed as growth inhibition after 72 hrs by MTT assay; format: functional; conditions: MDA-MB-435, 72 h
[15] = test system: TK-10; assay: Cytotoxicity against human TK10 cells assessed as growth inhibition after 72 hrs by MTT assay; format: functional; conditions: TK-10, 72 h; how it was run: as §2
[16] = test system: Jurkat; assay: Induction of apoptosis in human Jurkat cells assessed as lysosomal dysfunction at 250 to 500 nM after 24 hrs by acridine orange staining-based flow cytometry relative to control; format: functional, cell-based
How it was run: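 Jurkat cells were treated for 24 h at two concentrations, then stained with acridine orange. Flow cytometry (488 nm excitation, FL3 emission) scored red fluorescence of intact lysosomes. Mean ± SEM of at least 3 experiments, compared with control.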

[17] = test system: Jurkat; assay: Induction of ROS generation in human Jurkat cells at 500 nM after 24 hrs by HE/DCFH2-DA staining-based flow cytometry relative to control; format: functional, cell-based
How it was run: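 Jurkat cells were exposed to 500 nM compound for 24 h, then loaded in HBSS with 2.5 µM hydroethidine or 0.1 µM H2DCFDA for 30 min at 37 °C. Flow cytometry used 488 nm excitation, with emission at 585 nm (HE) or 530 nm (DCF). Mean ± SEM of 3 experiments.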

[18] = Cytotoxicity against human OVCAR8 cells assessed as growth inhibition after 72 hrs by MTT assay; format: functional; conditions: OVCAR-8, 72 h; how it was run: as §2
[19] = test system: SK-MEL-28; assay: Cytotoxicity against human SK-MEL-28 cells assessed as growth inhibition after 72 hrs by MTT assay; format: functional; conditions: SK-MEL-28, 72 h; how it was run: as §2
[20] = test system: BT-549; assay: Cytotoxicity against human BT549 cells assessed as growth inhibition after 72 hrs by MTT assay; format: functional; conditions: BT-549, 72 h
[21] = test system: RPMI-8226; assay: Cytotoxicity against human RPMI8226 cells assessed as growth inhibition after 72 hrs by MTT assay; format: functional; conditions: RPMI-8226, 72 h; how it was run: as §2
[22] = test system: Jurkat; assay: Induction of apoptosis in human Jurkat cells assessed as caspase-8 activation at 500 nM after 6 hrs by plate reader analysis; format: functional, cell-based; how it was run: as §1
[23] = test system: SNB-19; assay: Cytotoxicity against human SNB19 cells assessed as growth inhibition after 72 hrs by MTT assay; format: functional; conditions: SNB-19, 72 h; how it was run: as §2
[24] = Cytotoxicity against human OVCAR4 cells assessed as growth inhibition after 72 hrs by MTT assay; format: functional; conditions: OVCAR-4, 72 h; how it was run: as §2
[25] = test system: SF-295; assay: Cytotoxicity against human SF295 cells assessed as growth inhibition after 72 hrs by MTT assay; format: functional; conditions: SF-295, 72 h; how it was run: as §2
[26] = test system: Jurkat; assay: Induction of apoptosis in human Jurkat cells assessed as mitochondrial membrane potential depolarization after 24 hrs by JC-1 staining-based flow cytometry; format: functional, cell-based
How it was run: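 After 24 h of treatment, Jurkat cells were resuspended in HBSS and stained with JC-1. Flow cytometry measured the percentage of cells with low potential (green monomer fluorescence). Mean ± SEM of 3 experiments.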

COc1ccc2c(c1)nnc1c3cccnc3[nH]c21
Activity [1]: Active | GI50 [2]: 1960 nM | GI50 [3]: 960 nM | GI50 [4]: 2260 nM | GI50 [5]: 10000 nM | GI50 [6]: 1420 nM | GI50 [7]: 110 nM | Activity [8]: inactive | Activity [9]: 33.2% | GI50 [10]: 2820 nM | GI50 [11]: 1060 nM | GI50 [12]: 2620 nM | GI50 [13]: 8000 nM | GI50 [14]: 1440 nM | GI50 [15]: 4520 nM | Activity [16]: inactive | Activity [17]: Active | GI50 [18]: 620 nM | GI50 [19]: 11800 nM | GI50 [20]: 3430 nM | GI50 [21]: 730 nM | Activity [22]: Active | GI50 [23]: 7610 nM | GI50 [24]: 1410 nM | GI50 [25]: 1590 nM | Activity [26]: Dose-dependent effect

COc1cc2nnc3c4cccnc4[nH]c3c2cc1OC
GI50 [2]: 11300 nM | GI50 [3]: 1150 nM | GI50 [4]: 1430 nM | GI50 [5]: 20600 nM | GI50 [6]: 2690 nM | GI50 [7]: 180 nM | GI50 [10]: 2430 nM | GI50 [11]: 2280 nM | GI50 [12]: 1940 nM | GI50 [13]: 2740 nM | GI50 [14]: 2230 nM | GI50 [15]: 2380 nM | GI50 [18]: 1250 nM | GI50 [19]: 4490 nM | GI50 [20]: 3700 nM | GI50 [21]: 190 nM | GI50 [23]: 2770 nM | GI50 [24]: 1600 nM | GI50 [25]: 2430 nM

O=Nc1c2cccnc2n2nnc3ccc(Cl)cc3c12
GI50 [2]: 2280 nM | GI50 [3]: 250 nM | GI50 [4]: 960 nM | GI50 [5]: 8600 nM | GI50 [6]: 680 nM | GI50 [7]: 130 nM | GI50 [10]: 1830 nM | GI50 [11]: 1220 nM | GI50 [12]: 2190 nM | GI50 [13]: 1910 nM | GI50 [14]: 1260 nM | GI50 [15]: 940 nM | GI50 [18]: 1800 nM | GI50 [19]: 1060 nM | GI50 [20]: 1780 nM | GI50 [21]: 170 nM | GI50 [23]: 3180 nM | GI50 [24]: 980 nM | GI50 [25]: 2070 nM

COc1ccc2c(c1)nnn1c3ncccc3c(N=O)c21
Activity [1]: Active | GI50 [2]: 2180 nM | GI50 [3]: 1110 nM | GI50 [4]: 3130 nM | GI50 [5]: 9670 nM | GI50 [6]: 1260 nM | GI50 [7]: 89 nM | Activity [8]: inactive | Activity [9]: 28.1% | GI50 [10]: 3380 nM | GI50 [11]: 770 nM | GI50 [12]: 4140 nM | GI50 [13]: 1270 nM | GI50 [14]: 1940 nM | GI50 [15]: 5080 nM | Activity [16]: inactive | Activity [17]: Active | GI50 [18]: 3900 nM | GI50 [19]: 3480 nM | GI50 [20]: 5060 nM | GI50 [21]: 260 nM | Activity [22]: Active | GI50 [23]: 6280 nM | GI50 [24]: 1290 nM | GI50 [25]: 4690 nM | Activity [26]: Dose-dependent effect

COc1cc2nnn3c4ncccc4c(N=O)c3c2cc1OC
Activity [1]: Active | GI50 [2]: 17300 nM | GI50 [3]: 460 nM | GI50 [4]: 1620 nM | GI50 [5]: 22700 nM | GI50 [6]: 2600 nM | GI50 [7]: 48 nM | Activity [8]: inactive | Activity [9]: 21% | GI50 [10]: 3310 nM | GI50 [11]: 2890 nM | GI50 [12]: 3700 nM | GI50 [13]: 15800 nM | GI50 [14]: 2380 nM | GI50 [15]: 5260 nM | Activity [16]: inactive | Activity [17]: Active | GI50 [18]: 820 nM | GI50 [19]: 9100 nM | GI50 [20]: 5530 nM | GI50 [21]: 110 nM | Activity [22]: Active | GI50 [23]: 3840 nM | GI50 [24]: 1910 nM | GI50 [25]: 2620 nM | Activity [26]: Dose-dependent effect
